Measured values taken from ChEMBL document CHEMBL5537199, “Discovery and SAR Study of Boronic Acid-Based Selective PDE3B Inhibitors from a Novel DNA-Encoded Library” (J Med Chem, 2024).
pIC50: −log10 of the molar value.

Legend:
[1] = target: cGMP-inhibited 3',5'-cyclic phosphodiesterase 3B (Homo sapiens, UniProt Q13370); test: Inhibition of full-length PDE3B (M1 to E1112 residues) (unknown origin) using FAM-cAMP as substrate incubated for 120 mins by TR-FRET IMAP assay
How it was run: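 Buffer 50 mM Tris-HCl pH 7.5, 8.3 mM MgCl2, 1.7 mM EGTA, 0.05% BSA. Compounds run as a concentration curve with a top final concentration of 100 μM. DMSO and 10 μM trequinsin served as controls. Terbium TR-FRET ratio read at 520:490 nm.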

[2] = target: cGMP-inhibited 3',5'-cyclic phosphodiesterase 3A (Homo sapiens, UniProt Q14432); test: Inhibition of PDE3A (M1 to Q1141 residues) (unknown origin) using FAM-cAMP as substrate incubated for 45 mins by TR-FRET IMAP assay
Chain of cGMP-inhibited 3',5'-cyclic phosphodiesterase 3A (Q14432 whole entry, the tested form may be a part): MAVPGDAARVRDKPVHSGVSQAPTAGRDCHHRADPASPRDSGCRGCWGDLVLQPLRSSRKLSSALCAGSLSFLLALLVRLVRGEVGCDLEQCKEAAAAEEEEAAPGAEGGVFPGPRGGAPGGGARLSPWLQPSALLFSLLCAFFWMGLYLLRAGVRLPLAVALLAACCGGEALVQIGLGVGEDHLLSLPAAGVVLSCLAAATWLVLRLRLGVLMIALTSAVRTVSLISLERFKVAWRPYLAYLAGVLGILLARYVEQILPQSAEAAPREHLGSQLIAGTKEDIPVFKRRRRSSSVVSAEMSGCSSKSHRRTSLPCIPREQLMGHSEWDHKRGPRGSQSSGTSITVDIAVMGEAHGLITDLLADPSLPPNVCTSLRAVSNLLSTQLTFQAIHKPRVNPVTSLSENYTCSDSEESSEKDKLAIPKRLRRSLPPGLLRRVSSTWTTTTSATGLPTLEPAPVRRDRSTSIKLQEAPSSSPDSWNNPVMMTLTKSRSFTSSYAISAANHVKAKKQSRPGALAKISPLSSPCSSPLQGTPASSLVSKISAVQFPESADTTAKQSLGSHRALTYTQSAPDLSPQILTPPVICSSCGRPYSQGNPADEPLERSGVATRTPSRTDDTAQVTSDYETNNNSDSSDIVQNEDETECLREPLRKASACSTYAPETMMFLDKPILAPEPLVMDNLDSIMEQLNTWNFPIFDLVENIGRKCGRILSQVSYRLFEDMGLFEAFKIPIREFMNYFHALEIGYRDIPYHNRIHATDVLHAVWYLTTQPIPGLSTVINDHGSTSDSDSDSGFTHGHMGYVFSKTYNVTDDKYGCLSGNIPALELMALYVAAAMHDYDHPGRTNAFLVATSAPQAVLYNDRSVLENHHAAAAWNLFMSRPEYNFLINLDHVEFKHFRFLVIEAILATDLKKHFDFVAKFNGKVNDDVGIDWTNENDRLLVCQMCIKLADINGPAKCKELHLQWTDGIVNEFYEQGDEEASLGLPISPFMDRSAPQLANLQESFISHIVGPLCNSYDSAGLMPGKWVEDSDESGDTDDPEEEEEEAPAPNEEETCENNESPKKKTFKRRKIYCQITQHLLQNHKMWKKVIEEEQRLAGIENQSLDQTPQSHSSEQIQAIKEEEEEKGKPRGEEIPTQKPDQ
How it was run: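 Full-length PDE3A at 1.6 nM with 50 nM FAM-cAMP, 45 min reaction. Buffer 50 mM Tris-HCl pH 7.5, 8.3 mM MgCl2, 1.7 mM EGTA, 0.05% BSA. Compounds run as a concentration curve with a top final concentration of 100 μM. DMSO and 10 μM trequinsin served as controls. TR-FRET read at Ex 337 nm, Em 520/490 nm.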

[3] = Selectivity ratio of inhibition for PDE3A (M1 to Q1141 residues) (unknown origin) by IMAP assay to inhibition for PDE3B (M1 to E1112 residues) (unknown origin) by IMAP assay
[4] = Selectivity ratio of inhibition for PDE3A (M1 to Q1141 residues) (unknown origin) by RF-MS assay to inhibition for PDE3B (M1 to E1112 residues) (unknown origin) by RF-MS assay

Chain of cGMP-inhibited 3',5'-cyclic phosphodiesterase 3B (Q13370 whole entry, the tested form may be a part): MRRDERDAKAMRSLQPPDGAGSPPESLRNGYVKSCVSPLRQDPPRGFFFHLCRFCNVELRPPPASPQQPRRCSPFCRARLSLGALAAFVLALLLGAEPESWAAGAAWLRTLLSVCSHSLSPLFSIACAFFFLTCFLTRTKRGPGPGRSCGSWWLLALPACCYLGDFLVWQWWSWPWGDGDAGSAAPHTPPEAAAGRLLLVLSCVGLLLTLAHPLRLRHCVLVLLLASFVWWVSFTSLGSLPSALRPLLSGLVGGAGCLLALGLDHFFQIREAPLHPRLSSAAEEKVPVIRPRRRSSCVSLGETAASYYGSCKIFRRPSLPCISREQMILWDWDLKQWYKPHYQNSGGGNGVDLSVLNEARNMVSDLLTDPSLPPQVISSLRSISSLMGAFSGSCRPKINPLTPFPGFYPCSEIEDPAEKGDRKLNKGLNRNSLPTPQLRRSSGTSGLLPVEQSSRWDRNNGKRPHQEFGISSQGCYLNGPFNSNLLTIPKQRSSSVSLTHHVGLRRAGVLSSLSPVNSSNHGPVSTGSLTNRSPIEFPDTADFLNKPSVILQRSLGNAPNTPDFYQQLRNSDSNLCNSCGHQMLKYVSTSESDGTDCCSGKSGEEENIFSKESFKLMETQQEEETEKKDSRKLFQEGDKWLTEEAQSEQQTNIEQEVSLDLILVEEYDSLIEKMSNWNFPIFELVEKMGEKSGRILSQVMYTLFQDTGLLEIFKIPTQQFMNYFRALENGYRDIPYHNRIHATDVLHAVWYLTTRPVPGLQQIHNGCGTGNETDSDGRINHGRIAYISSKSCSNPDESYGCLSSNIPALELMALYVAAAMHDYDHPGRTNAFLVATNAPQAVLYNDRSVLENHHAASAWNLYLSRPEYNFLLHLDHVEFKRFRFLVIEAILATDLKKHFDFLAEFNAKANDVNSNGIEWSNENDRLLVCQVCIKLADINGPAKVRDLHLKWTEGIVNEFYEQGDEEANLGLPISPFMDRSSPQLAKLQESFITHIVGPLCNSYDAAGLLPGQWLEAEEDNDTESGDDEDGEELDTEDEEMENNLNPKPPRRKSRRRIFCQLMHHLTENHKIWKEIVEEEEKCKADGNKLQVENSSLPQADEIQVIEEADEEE

| Structure (SMILES) | pIC50 [1] | pIC50 [2] | Selectivity ratio [3] | Selectivity ratio [4] |
| --- | --- | --- | --- | --- |
| CNC(=O)[C@H](NC(=O)c1cc(NC(=O)C(C)Oc2c(C)cccc2C)cc(B(O)O)c1)C1CCCCC1 (stereo partly specified) | 4.60 | 4.10 | 3.3 | 4.7 |
| CNC(=O)[C@@H](NC(=O)c1cc(NC(=O)c2cc3ccccc3cn2)cc(B(O)O)c1)C1CCCCC1 | 5.50 | 5.50 | 1 | 2 |
| CCNC(=O)N1CCCCC(NC(=O)c2cc(O)cc(NC(=O)c3cc(C)cc(C)c3OC)c2)C1 (stereo unspecified) | 4.40 | 4.50 | 0.8 | 1 |
| CNC(=O)[C@@H](NC(=O)c1cc(NC(=O)c2ccc3cc(OC)ccc3c2)cc(B(O)O)c1)C1CCCCC1 | 4.50 | 4.40 | 1.3 | 1.8 |
| CNC(=O)[C@@H](NC(=O)c1cc(NC(=O)c2cc(OC)c3ccccc3n2)cc(B(O)O)c1)C1CCCCC1 | 6.80 | 6.60 | 1.6 | 2.3 |
| COc1ccc2c(OC)cc(C(=O)Nc3cc(B(O)O)cc(C(=O)N[C@H](C(N)=O)C(C)C)c3)nc2c1 | 6.50 | 5.30 | 15 | 30 |
| CNC(=O)[C@@H](NC(=O)c1cc(NC(=O)c2ccc3ccccc3n2)cc(B(O)O)c1)C1CCCCC1 | 7.30 | 7.70 | 0.5 | 0.5 |
| CNC(=O)[C@@H](NC(=O)c1cc(NC(=O)c2ccc3cc(OC)ccc3n2)cc(B(O)O)c1)C1CCCCC1 | 6.00 | 5.90 | 1.2 | 1 |
| CNC(=O)[C@@H](C)NC(=O)c1cc(NC(=O)c2cc(OC)c3ccc(OC)cc3n2)cc(B(O)O)c1 | 6.00 | 4.60 | 24 | 26 |
| COc1ccc2c(OC)cc(C(=O)Nc3cc(B(O)O)cc(C(=O)N[C@@H](C(N)=O)C(C)C)c3)nc2c1 | 5.70 | 4.80 | 8.5 | 16 |
| COc1ccc2c(OC)cc(C(=O)Nc3cc(B(O)O)cc(C(=O)NCC(C)C)c3)nc2c1 | 5.80 | 4.60 | 14 | 56 |
| CNC(=O)[C@@H](NC(=O)c1cc(NC(=O)c2cc(C)c3c(=O)[nH]c(=O)[nH]c3n2)cc(B(O)O)c1)C1CCCCC1 | 4.70 | 4.80 | 0.8 | 1.2 |
| COc1ccc2c(OC)cc(C(=O)Nc3cc(B(O)O)cc(C(=O)N4Cc5ccncc5C4)c3)nc2c1 | 6.50 | 4.90 | 43 | 97 |
| COc1ccc2c(OC)cc(C(=O)Nc3cc(B(O)O)cc(C(=O)N4CC(OC5CC5)C4)c3)nc2c1 | 6.70 | 5.50 | 17 | 75 |
| CNC(=O)[C@@H](NC(=O)c1cc(NC(=O)c2ccc3ccc(OC)cc3c2)cc(B(O)O)c1)C1CCCCC1 | 5.00 | 4.90 | 1 | 1.9 |
| COC[C@H](NC(=O)c1cc(NC(=O)c2cc(OC)c3ccc(OC)cc3n2)cc(B(O)O)c1)C(C)C | 6.30 | < 4.00 | > 190 | 50 |
| CNC(=O)[C@H](NC(=O)c1cc(NC(=O)c2cc(C)cc(C)c2OC)cc(B(O)O)c1)C1CCCCC1 | 6.10 | 5.70 | 2.6 | 6.6 |
| CNC(=O)[C@H](NC(=O)c1cc(NC(=O)c2cc(OC)c3ccc(OC)cc3n2)cc(B(O)O)c1)C1CCCCC1 | 6.50 | 5.00 | 37 | 78 |
| CNC(=O)[C@@H](NC(=O)c1cc(NC(=O)c2cc(C)cc(C)c2OC)cc(B(O)O)c1)C1CCCCC1 | 6.50 | 6.00 | 3.4 | 6.3 |
| CNC(=O)[C@H](NC(=O)c1cc(NC(=O)c2nc(C)ncc2OC)cc(B(O)O)c1)C1CCCCC1 | 4.50 | 4.50 | 0.8 | 0.8 |
| COc1ccc2c(OC)cc(C(=O)Nc3cc(B(O)O)cc(C(=O)NCC(C)OC)c3)nc2c1 (stereo unspecified) | 5.70 | 4.60 | 14 | 25 |
| CNC(=O)[C@@H](NC(=O)c1cc(NC(=O)c2cc3c(c(OC)c2)OCC(=O)N3)cc(B(O)O)c1)C1CCCCC1 | 6.20 | 6.60 | 0.4 |  |
| COc1ccc2c(OC)cc(C(=O)Nc3cc(B(O)O)cc(C(=O)N[C@H]4CCCOC4)c3)nc2c1 |  | 4.50 |  |  |

| Structure (SMILES) | pIC50 [1] | pIC50 [2] | Selectivity ratio [3] | Selectivity ratio [4] |
| --- | --- | --- | --- | --- |
| COc1ccc2c(OC)cc(C(=O)Nc3cc(B(O)O)cc(C(=O)N4CCCC4)c3)nc2c1 | 6.10 | 4.50 | 46 | 46 |
| COc1ccc2c(OC)cc(C(=O)Nc3cc(B(O)O)cc(C(=O)N[C@@H]4CCCOC4)c3)nc2c1 |  | 4.20 |  |  |
| CNC(=O)[C@@H](NC(=O)c1cc(NC(=O)c2ccc3ncccc3n2)cc(B(O)O)c1)C1CCCCC1 | 6.70 | 6.90 | 0.7 | 0.6 |
| CNC(=O)c1cc(NC(=O)c2cc(OC)c3ccc(OC)cc3n2)cc(B(O)O)c1 | 5.70 | < 4.00 | > 44 | > 107 |
| COc1ccc2c(OC)cc(C(=O)Nc3cccc(B(O)O)c3)nc2c1 | 5.00 | 4.90 | 1.4 | 4.2 |
| CNC(=O)[C@H](NC(=O)c1cc(NC(=O)c2cc(OC)ccn2)cc(B(O)O)c1)C1CCCCC1 | 4.30 | 4.30 | 1 | 1.6 |
| COc1ccc2c(OC)cc(C(=O)Nc3cc(B(O)O)cc(C(=O)O)c3)nc2c1 | 5.60 | 5.10 | 3 | 5 |
| COc1ccc2c(OC)cc(C(=O)Nc3cc(B(O)O)cc(C(=O)N(C)Cc4ccccc4)c3)nc2c1 | 6.20 | 4.80 | 21 | 62 |
| CNC(=O)[C@@H](NC(=O)c1cc(NC(=O)c2cc(OC)c3ccc(OC)cc3n2)cc(B(O)O)c1)C1CCCCC1 | 7.10 | 6.00 | 12 | 26 |
| CNC(=O)[C@@H](NC(=O)c1cc(NC(=O)c2ccc3ccccc3c2)cc(B(O)O)c1)C1CCCCC1 | 5.30 | 5.80 | 0.3 | 0.4 |
| CNC(=O)[C@@H](NC(=O)c1cc(NC(=O)c2ccc3ccncc3n2)cc(B(O)O)c1)C1CCCCC1 | 6.50 | 6.80 | 0.5 | 0.7 |
| COC(=O)c1cc(NC(=O)c2cc(OC)c3ccc(OC)cc3n2)cc(B(O)O)c1 | 5.70 | < 4.00 | > 52 | > 177 |
| CNC(=O)[C@@H](NC(=O)c1cc(NC(=O)c2nccc3ccccc23)cc(B(O)O)c1)C1CCCCC1 | 6.70 | 6.40 | 2 | 2.7 |
| COc1ccc2c(OC)cc(C(=O)Nc3cc(B(O)O)cc(C(=O)NC(C)C)c3)nc2c1 | 6.00 | 4.80 | 15 | 42 |
| CNC(=O)[C@@H](NC(=O)c1cc(NC(=O)c2cnc3ccccc3c2)cc(B(O)O)c1)C1CCCCC1 | 4.70 | 4.90 | 0.7 | 0.9 |
| CNC(=O)[C@@H](NC(=O)c1cc(NC(=O)c2ccc3cccnc3n2)cc(B(O)O)c1)C1CCCCC1 | 6.20 | 6.30 | 0.7 | 1 |
| COc1ccc2c(OC)cc(C(=O)Nc3cc(B(O)O)cc(C(N)=O)c3)nc2c1 | 5.70 | < 4.00 | > 51 | 45 |
| COc1ccc2c(OC)cc(C(=O)Nc3cc(B(O)O)cc(C(=O)N(C)C)c3)nc2c1 | 5.70 | 4.30 | 23 | 63 |
| CNC(=O)[C@@H](NC(=O)c1cc(NC(=O)c2cc(F)cc3nccnc23)cc(B(O)O)c1)C1CCCCC1 | 8.20 | 8.30 | 0.7 | 1 |
| CNC(=O)[C@H](NC(=O)c1cc(NC(=O)c2cc(Cl)cc3c2OCC(=O)N3)cc(B(O)O)c1)C1CCCCC1 | 5.80 | 5.20 | 3.3 | 7 |
| COc1ccc2c(OC)cc(C(=O)N(C)c3cc(B(O)O)cc(C(=O)NC(C)C)c3)nc2c1 | < 4.00 | < 4.00 |  |  |
| CCNC(=O)N1CCCCC(NC(=O)c2cc(NC(=O)c3cc(C)cc(C)c3OC)cc(B(O)O)c2)C1 (stereo unspecified) | 6.70 | 6.30 | 2.6 | 3.8 |
